Where a chain is given by its changes, count along the chain named.

Holding throughout (type): biochemical
Experiment [1] has as its target T1, sDTE (Sinorhizobium sp. D-tagatose 3-epimerase) (Sinorhizobium sp., UniProt Z9YNK1L8X5, R65G).
T1 sequence (Z9YNK1L8X5 1-293 R65G): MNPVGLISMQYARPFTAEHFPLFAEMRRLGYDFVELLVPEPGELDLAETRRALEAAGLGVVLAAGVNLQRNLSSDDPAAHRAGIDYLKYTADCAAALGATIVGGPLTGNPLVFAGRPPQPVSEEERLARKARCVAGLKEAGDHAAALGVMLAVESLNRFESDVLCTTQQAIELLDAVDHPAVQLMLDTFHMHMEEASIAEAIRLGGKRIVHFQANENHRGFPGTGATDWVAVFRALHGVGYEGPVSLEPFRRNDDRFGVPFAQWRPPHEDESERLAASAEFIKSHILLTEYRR
Briefly: D-sorbose formation by HPLC, relative activity. The note with it: […] g/L D-tagatose, […] Mn2+, […] enzyme, pH […] °C, […] min.

The target in experiment [2] is T2, sDTE (Sinorhizobium sp. D-tagatose 3-epimerase) (Sinorhizobium sp., UniProt Z9YNK1L8X5, M9A).
T2 sequence (Z9YNK1L8X5 1-293 M9A): T1 sequence (Z9YNK1L8X5 1-293 R65G) with M9A, G65R
As to the kind of experiment: D-sorbose formation by HPLC, relative activity. The note with it: […] g/L D-tagatose, […] Mn2+, […] enzyme, pH […] °C, […] min.

Experiment [3] concerns sDTE (Sinorhizobium sp. D-tagatose 3-epimerase). Briefly: Michaelis-Menten non-linear regression. As to conditions: optimum pH 8.0 (Tris-HCl) and 50 °C; Mn2+. An outline of the steps:
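Enzyme expressed from pET28a(+) in E. coli BL21(DE3) (0.5 mM IPTG, 16 °C, 20 h), purified on Ni-NTA then Resource Q. Standard assay: 20 mM Tris–HCl pH 8.0, 1 μM Mn2+, 0.5 μM enzyme, 50 °C, 10 min; stopped by boiling 5 min; sugars by HPLC-ELSD. Kinetics used four ketose substrates, with Michaelis–Menten non-linear fit; three repeats, mean ± S.D.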

For the compound `OCC1(O)OC[C@@H](O)[C@H](O)[C@@H]1O` (stereo partly drawn) [D-Tagatose], the “D-sorbose formation by HPLC, relative activity” value in experiment [1] was “the mutation of R65G and M9A abolished the catalytic activity toward D-tagatose”; in experiment [2], “the mutation of R65G and M9A abolished the catalytic activity toward D-tagatose”. Besides, in experiment [3], the Km is 26 ± 1.2 mM.
Consider `O=C(CO)[C@H](O)[C@H](O)[C@H](O)CO` [D-Allulose], for which, in experiment [3], the Km is 39.8 ± 1.7 mM.
Same read-out and setting: to `OCC1(O)OC[C@@H](O)[C@H](O)[C@H]1O` (stereo partly drawn) [D-Sorbose] belongs 83 ± 4.3 mM.
Turning to `OCC1(O)OC[C@@H](O)[C@@H](O)[C@@H]1O` (stereo partly drawn) [D-Fructose], the Km in experiment [3] stood at 54.7 ± 1.3 mM.

The values above are taken from publication PMC9059984 (RSC Advances, 2019).
